The source of these data is ChEMBL document CHEMBL1150585, “Phytotoxic compounds from Prionosciadium watsoni” (J Nat Prod, 2002).

Molecules are shown by their SMILES. Activity calls are given as the source filed them. The rule behind the calls is not given here.

One assay relates to Echinochloa crus-galli. The assay is described as follows: Phytotoxicity against Echinochloa crus-galli assessed as inhibition of radicle elongation by petri dish bioassay. It is filed as functional, organism-based. The method, boiled down: (§1)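 Petri dish germination and radicle elongation bioassay on seedlings at 28 °C. Pure compounds tested at 10, 50, 100 and 200 µg mL-1, with 2,4-D as positive control. IC50 derived by Probit analysis from percent radicle growth or germination inhibition; ANOVA (p < 0.05).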

Assay [1] concerns Amaranthus hypochondriacus. The assay is described as follows: Phytotoxicity against Amaranthus hypochondriacus assessed as inhibition of radicle elongation by petri dish bioassay. It is filed as functional, organism-based. The method, boiled down: as §1
A further assay deals with Calmodulin (Bos taurus) (UniProt P62157). Description: Binding affinity to bovine brain calmodulin assessed as modification of electrophoretic mobility at 0.033 ug/mL after 1.5 hrs by SDS-PAGE in presence of calcium chloride. The method, boiled down:
(§2)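 Bovine brain and spinach calmodulin, 2 µg samples, pretreated 1.5 h at 30 °C with 1 mM CaCl2 and compound (0.033 µg/mL). Denaturing SDS-PAGE on 15% polyacrylamide gels in presence of Ca2+. Read-out is change in electrophoretic mobility relative to an untreated calmodulin lane.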

Assay [2] deals with Lemna aequinoctialis. Description: Phytotoxicity against Lemna paucicostata assessed as growth inhibition at 200 uM after 3 days relative to control. The assay is classed as functional. Conditions: 72 h, read-out: GI. The method in brief:
(§3)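 Lemna culture of 10 colonies, three fronds each, in 3 mL half-strength Hunter's medium containing compound for 3 days (72 h). Percent growth inhibition is versus culture-medium control, as means of three replicates ± standard deviation; significance by Student's unpaired t-test.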

Assay [3] concerns Lemna aequinoctialis. Description: Phytotoxicity against Lemna paucicostata assessed as chlorophyll reduction at 50 uM after 3 days by ultraviolet spectroscopy relative to control. It is filed as functional. The following applies: 72 h, read-out: GI. The method in brief:
(§4)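 Duckweed (Lemna) culture: 10 colonies of three fronds each in 3 mL half-strength Hunter's medium with compound, run 3 days. Afterwards plants are removed from medium, blotted and extracted overnight in the dark with 5 mL DMSO. Chlorophyll is expressed on fresh weight basis. Reduction is relative to culture-medium control, as means of three replicates ± standard deviation, with Student's unpaired t-test.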

Assay [4] deals with Lemna aequinoctialis. The assay is described as follows: Phytotoxicity against Lemna paucicostata assessed as growth inhibition at 25 uM after 3 days relative to control. It is filed as functional. Conditions: 72 h, read-out: GI. The method, boiled down: as §3
Assay [5] relates to Lemna aequinoctialis. Description: Phytotoxicity against Lemna paucicostata assessed as chlorophyll reduction at 200 uM after 3 days by ultraviolet spectroscopy relative to control. The assay is classed as functional. Conditions: 72 h, read-out: GI. The method in brief:
as §4

Assay [6] concerns Lemna aequinoctialis. The assay is described as follows: Phytotoxicity against Lemna paucicostata assessed as chlorophyll reduction at 100 uM after 3 days by ultraviolet spectroscopy relative to control. It is filed as functional. Conditions: 72 h, read-out: GI. The method, boiled down:
as §4

Assay [7] concerns Lemna aequinoctialis. Description: Phytotoxicity against Lemna paucicostata assessed as growth inhibition at 50 uM after 3 days relative to control. The assay is classed as functional. The following applies: 72 h, read-out: GI. The method, boiled down: as §3
Assay [8] concerns Lemna aequinoctialis. Description: Phytotoxicity against Lemna paucicostata assessed as growth inhibition at 100 uM after 3 days relative to control. It is filed as functional. The following applies: 72 h, read-out: GI. The method in brief:
as §3

Assay [9] addresses Calmodulin (Spinacia oleracea) (UniProt P04353). Description: Binding affinity to spinach calmodulin assessed as modification of electrophoretic mobility at 0.033 ug/mL after 1.5 hrs by SDS-PAGE in presence of calcium chloride. The method in brief:
as §2

Assay [10] has as its system Lemna aequinoctialis. Description: Phytotoxicity against Lemna paucicostata assessed as chlorophyll reduction at 25 uM after 3 days by ultraviolet spectroscopy relative to control. It is filed as functional. Conditions: 72 h, read-out: GI. The method, boiled down: as §4
The subject of assay [11] is Lemna aequinoctialis. Description: Phytotoxicity against Lemna paucicostata assessed as growth inhibition at 12 uM after 3 days relative to control. It is filed as functional. The following applies: 72 h, read-out: GI. The method in brief:
as §3

Assay [12] concerns Lemna aequinoctialis. Description: Phytotoxicity against Lemna paucicostata assessed as chlorophyll reduction at 12 uM after 3 days by ultraviolet spectroscopy relative to control. The assay is classed as functional. Conditions: 72 h. The method in brief:
as §4

For orientation: IC50 means the concentration at which inhibition is half-maximal.

With `CC1(C)Oc2ccc3ccc(=O)oc3c2[C@@H](O)[C@H]1O`, the IC50 is 439 µM in the assay with Echinochloa crus-galli and 361 µM in assay [1].

Take `CC(C)C(=O)O[C@@H]1Cc2c(ccc3ccc(=O)oc23)OC1(C)C`: the outcome (at Calmodulin (Bos taurus); in assay [9]) was Active. Besides, the values for the inhibition of growth at 200 µM with Lemna aequinoctialis [2] and in the assay on Lemna aequinoctialis [5] were 100% and 87.4%, respectively. Also, the results for the inhibition of growth at 50 µM in the assay on Lemna aequinoctialis [3] and with Lemna aequinoctialis [7] were 54.3% and 23.5%, respectively. The inhibition of growth at 25 µM in the assay on Lemna aequinoctialis [4] was 19.6%; in the assay with Lemna aequinoctialis [10] it was 20%. Also, the inhibition of growth at 100 µM is 84.9% with Lemna aequinoctialis [6] and 58.8% in the assay with Lemna aequinoctialis [8]. Also, the IC50 is 169 µM in the assay on Echinochloa crus-galli and 237 µM in assay [1].

As for `C/C=C(/C)C(=O)O[C@@H]1[C@H](O)c2c(ccc3ccc(=O)oc23)OC1(C)C`, the result (on Calmodulin (Bos taurus); in assay [9]) was Active. The IC50 in the assay on Echinochloa crus-galli is 155 µM; in assay [1] it was 262 µM.

For `COc1c2c(cc3oc(C)cc(=O)c13)OC(C)(C)[C@H](OC(=O)C(C)C)C2`, the outcome (on Calmodulin (Bos taurus); in assay [9]) was Active. Besides, the IC50 with Echinochloa crus-galli is 14.8 µM; in [1], 74.1 µM.

Take `CC(=O)O[C@@H]1[C@H](OC(=O)C(C)C)c2c(ccc3ccc(=O)oc23)OC1(C)C` [SERAVSHANIN]: the result (on Calmodulin (Bos taurus); in [9]) was Active. Further, the IC50 in the assay on Echinochloa crus-galli came to 162 µM; in [1], 402 µM.

As for `CC(C)C(=O)O[C@@H]1c2c(ccc3ccc(=O)oc23)OC(C)(C)[C@@H]1O`, the result (on Calmodulin (Bos taurus); in [9]) was Active. In addition, the values for the IC50 (in the assay with Echinochloa crus-galli; in assay [1]) were 595 µM and 189 µM, respectively.

With `CO[C@@H]1c2c(ccc3ccc(=O)oc23)OC(C)(C)[C@@H]1O`, the outcome (on Calmodulin (Bos taurus); in assay [9]) was Active. Also, the Activity result (in the assay with Echinochloa crus-galli; in assay [1]) was “Dose-dependent effect” each time. The IC50 with Echinochloa crus-galli was 6.19 µM; in assay [1] it was 325 µM.

As for `C/C=C(/C)C(=O)O[C@@H]1Cc2c(ccc3ccc(=O)oc23)OC1(C)C` [JATAMANSIN], in the assay on Lemna aequinoctialis [11], the inhibition of growth at 12 µM stood at 15.3%. For the same compound, the result (at Calmodulin (Bos taurus); in assay [9]) was Active. In addition, the results for the inhibition of growth at 50 µM in the assay with Lemna aequinoctialis [3] and in the assay on Lemna aequinoctialis [7] were 12.8% and 47.6%, respectively. Also, the inhibition of growth at 25 µM in the assay on Lemna aequinoctialis [4] is 37.5%; in the assay with Lemna aequinoctialis [10], 4.37%. The figures for the inhibition of growth at 100 µM in the assay on Lemna aequinoctialis [6] and with Lemna aequinoctialis [8] were 40.3% and 100%, respectively. Moreover, the IC50 turned out to be 863 µM in the assay with Echinochloa crus-galli and 260 µM in assay [1]. For the same compound, in the assay on Lemna aequinoctialis [12], the chlorophyll reduction at 12 µM turned out to be 5.94%.

For the compound `C/C=C(/C)C(=O)O[C@@H]1Cc2c(cc3oc(C)cc(=O)c3c2OC)OC1(C)C`, the outcome (on Calmodulin (Bos taurus); in [9]) was Active. Moreover, the IC50 is 26.4 µM with Echinochloa crus-galli and 143 µM in assay [1].

With `CC1(C)Oc2ccc3ccc(=O)oc3c2C[C@H]1O` [(+)-LOMATIN], the outcome (on Calmodulin (Bos taurus); in [9]) was Active. The Activity entry (in the assay on Echinochloa crus-galli; in assay [1]) was “Dose-dependent effect” throughout. Moreover, the IC50 worked out at 296 µM with Echinochloa crus-galli and 344 µM in assay [1].

On to `COc1c2c(cc3oc(C)cc(=O)c13)OC(C)(C)[C@H](O)C2`, for which the outcome (on Calmodulin (Bos taurus); in [9]) was Active. Further, the Activity entry (in the assay on Echinochloa crus-galli; in assay [1]) was “Dose-dependent effect” each time. Also, the IC50 with Echinochloa crus-galli worked out at 461 µM; in assay [1] it was 383 µM.

As for `CCC(=O)O[C@@H]1c2c(ccc3ccc(=O)oc23)OC(C)(C)[C@@H]1OC(C)=O`, the result (on Calmodulin (Bos taurus); in [9]) was Active. Moreover, the IC50 in the assay with Echinochloa crus-galli turned out to be 439 µM; in [1], 396 µM.

With `CO[C@H]1c2c(ccc3ccc(=O)oc23)OC(C)(C)[C@@H]1O`, the outcome (on Calmodulin (Bos taurus); in [9]) was Active. The Activity result (with Echinochloa crus-galli; in [1]) was “Dose-dependent effect” each time. The IC50 came out at 808 µM in the assay with Echinochloa crus-galli and 108 µM in assay [1].
